Experimental data collected from several papers.
Lines come from different studies, so protocols differ.
Target: Serine/threonine-protein kinase D3 (PRKD3, Homo sapiens, UniProt O94806)
Sequence (O94806 1-890, as in one of the studies): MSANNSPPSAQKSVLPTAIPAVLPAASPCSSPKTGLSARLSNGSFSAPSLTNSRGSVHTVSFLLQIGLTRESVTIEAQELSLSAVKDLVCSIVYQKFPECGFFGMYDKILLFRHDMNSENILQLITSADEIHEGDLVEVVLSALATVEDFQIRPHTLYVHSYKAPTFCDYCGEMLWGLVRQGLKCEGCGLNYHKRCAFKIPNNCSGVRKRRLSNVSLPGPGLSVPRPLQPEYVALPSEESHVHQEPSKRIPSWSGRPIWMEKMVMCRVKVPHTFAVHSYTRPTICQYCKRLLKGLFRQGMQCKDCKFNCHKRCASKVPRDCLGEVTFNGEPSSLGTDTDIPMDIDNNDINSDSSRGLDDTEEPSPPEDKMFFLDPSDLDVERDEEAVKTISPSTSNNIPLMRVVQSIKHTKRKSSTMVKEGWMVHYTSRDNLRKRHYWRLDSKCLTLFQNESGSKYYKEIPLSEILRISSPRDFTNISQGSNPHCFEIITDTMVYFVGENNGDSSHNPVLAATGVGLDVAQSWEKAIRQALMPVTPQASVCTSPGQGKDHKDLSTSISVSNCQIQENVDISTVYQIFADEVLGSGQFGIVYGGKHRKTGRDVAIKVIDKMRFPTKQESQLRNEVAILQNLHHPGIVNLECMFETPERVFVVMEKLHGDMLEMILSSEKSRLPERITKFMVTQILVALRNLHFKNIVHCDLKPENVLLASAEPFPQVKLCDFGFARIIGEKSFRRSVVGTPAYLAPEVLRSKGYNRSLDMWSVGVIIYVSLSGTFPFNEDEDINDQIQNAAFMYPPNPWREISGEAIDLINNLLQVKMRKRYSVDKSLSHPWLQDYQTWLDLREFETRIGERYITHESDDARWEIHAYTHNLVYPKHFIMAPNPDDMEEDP

COc1ncc2cc3ccccc3nc2c1C#N — remaining binding (cell-free assay; competition with immobilised ligand; 5 µM): 100%
CN(C)c1nccc(-c2cnn3ncccc23)n1 — remaining binding (binding; 1 µM): 100%
O=C(NCCCN1CCOCC1)c1ccc(Nc2nccc(-c3cc4ccccc4s3)n2)cc1 — remaining binding (binding; competition with immobilised ligand; 1 µM): 32%
CNC(=O)[C@@H]1CC[C@@H](n2c(-c3ccc4cnccc4c3)nc3ccc(C(=O)NCc4cccc(C(N)=O)c4)cc32)C1 — remaining binding (binding; competition with immobilised ligand; 1 µM): 91%
CN(C)c1nccc(-c2cnc3ncccn23)n1 — remaining binding (binding; 1 µM): 100%
O=C(Nc1c[nH]nc1C(=O)NC1CCNCC1)c1cc(F)cc(F)c1 — remaining binding (binding; competition with immobilised ligand; 1 µM): 100%
COc1cnc(Nc2cccc(S(N)(=O)=O)c2)nc1N1CCN(c2ccccc2)C(=O)C1 — remaining binding (binding; competition with immobilised ligand; 1 µM): 92%
O=C(O)[C@@H]1[C@@H](Cn2nnc3ccccc3c2=O)CC[C@H]1C(=O)c1ccc(OCCC2CCOCC2)cc1 — remaining binding (cell-free assay; competition with immobilised ligand; 1 µM): 100%
N[C@@H]1CCN(c2nccc(-c3cnn4ncccc34)n2)C1 — remaining binding (binding; 1 µM): 100%
C[C@@H]1CN(c2cc(-c3n[nH]c4ccc(OC5(C)CC5)cc34)ncn2)C[C@H](C)O1 — remaining binding (cell-free assay; competition with immobilised ligand; 0.1 µM): 82%
C[C@H]1CCN(c2nccc(-c3cnn4ncccc34)n2)C1 — remaining binding (binding; 1 µM): 59%
Cc1c[nH]c2nccc(Oc3c(F)cc(Nc4cc(Cl)nc(N)n4)cc3F)c12 — remaining binding (cell-free assay; competition with immobilised ligand; 0.1 µM): 100%
Cc1cnc(Nc2ccc(C(=O)N3CCC(N4CCCC4)CC3)cc2)nc1-c1cc2ccccc2s1 — remaining binding (binding; competition with immobilised ligand; 1 µM): 37%
FC(F)(F)Oc1cccc(-c2cnc3ccc(-c4ccncc4)nn23)c1 — remaining binding (cell-free assay; competition with immobilised ligand; 5 µM): 100%
F[C@@H]1CCN(c2nccc(-c3cnn4ncccc34)n2)C1 — remaining binding (binding; 1 µM): 76%
CNC(=O)c1ccc(Nc2ncc(C(F)(F)F)c(NCc3nccnc3N(C)S(C)(=O)=O)n2)cc1 — remaining binding (cell-free assay; competition with immobilised ligand; 0.1 µM): 100%
c1cnn2ncc(-c3ccnc(N4CCC45COC5)n3)c2c1 — remaining binding (binding; 1 µM): 71%
Cc1cc(NC(=O)c2cccc(S(F)(F)(F)(F)F)c2)cc(-n2ccn3nc(-c4cccnc4)cc23)c1 — remaining binding (cell-free assay; competition with immobilised ligand; 1 µM): 100%
O=C(c1ccc(Nc2nccc(-c3cc4ccccc4s3)n2)cc1)N1CCC(N2CCCC2)CC1 — remaining binding (binding; competition with immobilised ligand; 1 µM): 50%
CNCc1ccccc1-c1csc([C@@H](C)Nc2nc(C)nc3cc(OC)c(OC)cc23)c1 — remaining binding (cell-free assay; competition with immobilised ligand; 1 µM): 92%
C[C@@H](c1ccc(-n2cnc3c(N)ncnc32)cc1)N1CCc2nn(C)c(Cc3ccccc3)c2C1=O — remaining binding (binding; competition with immobilised ligand; 0.1 µM): 85%
